Laboratory results from ChEMBL document CHEMBL3227959, “2'-O-Acyl-6-thioinosine cyclic 3',5'-phosphates as prodrugs of thioinosinic acid” (J Med Chem, 1979).
pEC50: −log10 of the molar value. Activity calls are given as the source filed them. The calls are words filed in the database; no cut-off is given here.

Columns and labels:
S49 [1] = assay: Cytotoxicity against wild type mouse S49 cells assessed as growth inhibition after 72 hrs by trypan blue exclusion assay; format: functional, cell-based; conditions: S49, 72 h
Summary of the method: (§1)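 S49 mouse T-lymphoma cells, pre-grown 24 h to keep growth exponential and asynchronous, were plated at 10^5 cells/mL in complete Dulbecco's modified Eagle medium. Agents were added in 30 mM NaHCO3. After 72 h at 37 °C, cells were counted by Coulter counter. Initial density was subtracted and growth expressed as a fraction of drug-free wells. EC50 was read from the percent-inhibition versus concentration plot, reported as mean ± SE. Trypan blue was used to check cytolysis.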

S49 [2] = assay: Cytotoxicity against HGPRTase-deficient mouse S49 cells assessed as growth inhibition after 72 hrs by trypan blue exclusion assay; format: functional, cell-based; conditions: S49, 72 h; summary of the method: as §1
[3] = Drug degradation in Eagle's medium containing 10 % heat-inactivated horse serum assessed as parent compound after 3 days by reverse-phase liquid chromatography; format: physicochemical; conditions: read-out: Stability
Summary of the method: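 Agent at 0.5 mM was incubated without cells for 3 days at 37 °C in Dulbecco's modified Eagle medium with 10% heat-inactivated horse serum. Aliquots were diluted 5:1 with methanol, filtered (0.45 μm), and analysed by reverse-phase C18 LC.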

S49 [4] = assay: Cytotoxicity against HGPRTase-deficient mouse S49 cells assessed as growth inhibition in presence of 4-(3-butoxy-4-methoxybenzyl)-2-imidazolone
S49 [5] = assay: Cytotoxicity against HGPRTase-deficient mouse S49 cells assessed as growth inhibition in presence of theophylline
S49 [6] = assay: Cytotoxicity against HGPRTase-, protein kinase- and phosphodiesterase-deficient mouse S49 cells assessed as growth inhibition; format: functional, cell-based; summary of the method: as §1
S49 [7] = assay: Cytotoxicity against wild type mouse S49 cells assessed as growth inhibition after 24 hrs by time-course study; format: functional, cell-based
S49 [8] = assay: Cytotoxicity against HGPRTase-deficient mouse S49 cells assessed as growth inhibition at 100 uM after 72 hrs by trypan blue exclusion assay; format: functional, cell-based; summary of the method: as §1
S49 [9] = assay: Cytotoxicity against HGPRTase- and protein kinase-deficient mouse S49 cells assessed as growth inhibition at 1 mM; format: functional, cell-based; summary of the method: as §1
S49 [10] = assay: Cytotoxicity against wild type mouse S49 cells assessed as growth inhibition at 200 uM after 72 hrs by trypan blue exclusion assay; format: functional; conditions: S49, 72 h, read-out: GI; summary of the method: as §1
S49 [11] = assay: Cytotoxicity against HGPRTase-deficient mouse S49 cells assessed as growth inhibition at 1000 uM after 72 hrs by trypan blue exclusion assay; format: functional, cell-based; summary of the method: as §1
S49 [12] = assay: Cytotoxicity against HGPRTase- and protein kinase-deficient mouse S49 cells assessed as growth inhibition; format: functional, cell-based; summary of the method: as §1
S49 [13] = assay: Cytotoxicity against HGPRTase-deficient mouse S49 cells assessed as growth inhibition at 500 uM after 20 to 49 hrs by time-course study; format: functional, cell-based
Summary of the method: (§2)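 Growth of HGPRTase-deficient S49 cells was followed over time with 0.5 mM agent, compared with drug-free cultures. The cAMP comparator was given with 0.2 mM theophylline.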

S49 [14] = assay: Cytotoxicity against HGPRTase-deficient mouse S49 cells assessed as growth inhibition at 500 uM after 20 to 49 hrs by time-course study in presence of theophylline; format: functional, cell-based; summary of the method: as §2

SMILES	pEC50 (S49 [1])	pEC50 (S49 [2])	also measured
CC(=O)O[C@@H]1[C@@H]2OP(=O)(O)OC[C@H]2O[C@H]1n1cnc2c(=S)[nH]cnc21	3.68	3.18	–
CCCCCCCCCCCC(=O)O[C@@H]1[C@@H]2OP(=O)(O)OC[C@H]2O[C@H]1n1cnc2c(=S)[nH]cnc21	5.00	3.96	–
OC[C@H]1O[C@@H](n2cnc3c(S)ncnc32)[C@H](O)[C@@H]1O [THIOINOSINE]	6.60	3.40	–
CCCCCCCCCCCCCCCC(=O)O[C@@H]1[C@@H]2OP(=O)(O)OC[C@H]2O[C@H]1n1cnc2c(=S)[nH]cnc21	5.22	4.19	remaining at 72 h [3]: 20%; growth inhibition (GI) (S49 [4]): Active; growth inhibition (GI) (S49 [5]): Active; growth inhibition (GI) (S49 [6]): Active
Sc1ncnc2nc[nH]c12 [MERCAPTOPURINE ANHYDROUS]	5.10	< 3.00	growth inhibition (GI) (S49 [7]): Active
CCCCCC(=O)O [HEXANOATE]	–	< 3.00	–
CCCCCCCCCCCC(=O)O	–	–	growth inhibition (GI) (S49 [8]): inactive
CCCC(=O)O[C@@H]1[C@@H]2OP(=O)(O)OC[C@H]2O[C@H]1n1cnc2c(N)ncnc21	–	–	growth inhibition (GI) (S49 [9]): inactive
CCCCCC(=O)O[C@@H]1[C@@H]2OP(=O)(O)OC[C@H]2O[C@H]1n1cnc2c(=S)[nH]cnc21	5.00	3.68	–
O=P1(O)OC[C@H]2O[C@@H](n3cnc4c(=S)[nH]cnc43)[C@H](O)[C@@H]2O1	3.70	< 3.00	inhibition of growth at 200 µM (S49 [10]): 40%
CCCCCCCCCCCCCCCC(=O)O [PALMITIC ACID]	–	3.30	–
CC(C)C(=O)O	–	–	growth inhibition (GI) (S49 [11]): inactive
CCCC(=O)O[C@@H]1[C@@H]2OP(=O)(O)OC[C@H]2O[C@H]1n1cnc2c(=S)[nH]cnc21	3.86	3.37	pEC50 (S49 [12]): 3.60
CC(C)(C)C(=O)O[C@@H]1[C@@H]2OP(=O)(O)OC[C@H]2O[C@H]1n1cnc2c(=S)[nH]cnc21	4.48	3.63	–
CC(C)C(=O)O[C@@H]1[C@@H]2OP(=O)(O)OC[C@H]2O[C@H]1n1cnc2c(=S)[nH]cnc21	4.64	3.32	–
CCCC(=O)Nc1ncnc2c1ncn2[C@@H]1O[C@@H]2COP(=O)(O)O[C@H]2[C@H]1OC(=O)CCC	–	–	growth inhibition (GI) (S49 [13]): Active; growth inhibition (GI) (S49 [14]): Active
CCCCCCCCCCCCCCCCCCCCCC(=O)O[C@@H]1[C@@H]2OP(=O)(O)OC[C@H]2O[C@H]1n1cnc2c(=S)[nH]cnc21	–	3.92	–
